Measurements published in ChEMBL document CHEMBL2401736, “HCV NS5A replication complex inhibitors. Part 5: discovery of potent and pan-genotypic glycinamide cap derivatives” (Bioorg Med Chem Lett, 2013).

Tests used:
Hepatitis C virus [1] = test: Antiviral activity against Hepatitis C virus genotype 1a by ELISA; assay type: functional, organism-based, Hepacivirus hominis, subtype 1a
Method in brief: (§1)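 EC50 values are means of at least two experiments, with at most threefold variation between them.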

Hepatitis C virus [2] = test: Antiviral activity against Hepatitis C virus genotype 1b by FRET assay; assay type: functional, organism-based, Hepacivirus hominis; method in brief: as §1
[3] = tested on: Bovine viral diarrhea virus 1; test: Antiviral activity against Bovine viral diarrhea virus by luciferase assay; assay type: functional, organism-based; method in brief: as §1
[4] = Dissociation constant, pKa of the compound in MeOH/H2O at pH 2 to 11; assay type: physicochemical
Method in brief: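 pKa found by potentiometric titration over pH 2–11 in varying MeOH/H2O mixtures.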

Hepatitis C virus [5] = test: Ratio of EC50 for Hepatitis C virus genotype 1b harboring NS5A L31V/Y93H double mutant to EC50 for Hepatitis C virus genotype 1b; assay type: functional, Hepacivirus hominis
Hepatitis C virus [6] = test: Antiviral activity against Hepatitis C virus genotype 4a; assay type: functional, organism-based, Hepacivirus hominis
Hepatitis C virus [7] = test: Antiviral activity against Hepatitis C virus genotype 3a YH; assay type: functional, organism-based, Hepacivirus hominis; conditions: subtype 3a YH
Hepatitis C virus [8] = test: Antiviral activity against Hepatitis C virus genotype 5a; assay type: functional, organism-based, Hepacivirus hominis
Hepatitis C virus [9] = test: Antiviral activity against Hepatitis C virus genotype 2a NIH; assay type: functional, organism-based, Hepacivirus hominis; conditions: subtype 2a NIH
Hepatitis C virus [10] = test: Antiviral activity against Hepatitis C virus genotype 1b harboring NS5A L31V/Y93H double mutant by FRET assay; assay type: functional, organism-based, Hepacivirus hominis
Hepatitis C virus [11] = test: Antiviral activity against Hepatitis C virus genotype 3a; assay type: functional, organism-based, Hepacivirus hominis
[12] = Bovine viral diarrhea virus isolates and strains

Compound	EC50 (Hepatitis C virus [1]; Hepatitis C virus, subtype 1a)	EC50 (Hepatitis C virus [2]; Hepatitis C virus, genotype 1b)	EC50 [3, 12]	other results
C[C@@](O)(C(=O)N1CCC[C@H]1C(=O)Nc1ccc(Br)cc1)c1ccccc1	> 1300 nM	380 nM		
CN(C)[C@@H](Cc1ccccc1)C(=O)N1CCC[C@H]1C(=O)Nc1ccc(C#Cc2ccc(NC(=O)[C@@H]3CCCN3C(=O)[C@H](Cc3ccccc3)N(C)C)cc2)cc1	3240 nM	500 nM	1490 nM	
CN(C)[C@H](Cc1ccccc1)C(=O)N1CCC[C@H]1C(=O)Nc1ccc(C#Cc2ccc(NC(=O)[C@@H]3CCCN3C(=O)[C@@H](Cc3ccccc3)N(C)C)cc2)cc1	1290 nM	< 4.6 nM	1730 nM	
CCN(C)C(C(=O)N1CCC[C@H]1C(=O)Nc1ccc(C#Cc2ccc(NC(=O)[C@@H]3CCCN3C(=O)C(c3ccccc3)N(C)CC)cc2)cc1)c1ccccc1 (some centres not stated)	7.9 nM	≤ 0.13 nM	2790 nM	
CC(=O)N1CCN(C(C(=O)N2CCC[C@H]2C(=O)Nc2ccc(C#Cc3ccc(NC(=O)[C@@H]4CCCN4C(=O)C(c4ccccc4)N4CCN(C(C)=O)CC4)cc3)cc2)c2ccccc2)CC1 (some centres not stated)	37 nM	0.42 nM	> 10000 nM	
CS(=O)(=O)N[C@@H](C(=O)N1CCC[C@H]1C(=O)Nc1ccc(C#Cc2ccc(NC(=O)[C@@H]3CCCN3C(=O)[C@H](NS(C)(=O)=O)c3ccccc3)cc2)cc1)c1ccccc1	71 nM	< 4.6 nM	> 10000 nM	
O=C1CN(C(C(=O)N2CCC[C@H]2C(=O)Nc2ccc(C#Cc3ccc(NC(=O)[C@@H]4CCCN4C(=O)C(c4ccccc4)N4CCNC(=O)C4)cc3)cc2)c2ccccc2)CCN1 (some centres not stated)	388 nM	< 4.6 nM		pKa [4]: 2.5
O=C(Nc1ccc(/C=C/c2ccc(NC(=O)[C@@H]3CCCN3C(=O)[C@H](O)C3CCCCC3)cc2)cc1)[C@@H]1CCCN1C(=O)[C@H](O)C1CCCCC1	4650 nM	< 4.6 nM	> 10000 nM	
O=C(C(=O)N1CCC[C@H]1C(=O)Nc1ccc(/C=C/c2ccc(NC(=O)[C@@H]3CCCN3C(=O)C(=O)c3ccccc3)cc2)cc1)c1ccccc1	447 nM	4.6 nM	> 10000 nM	
O=C(Nc1ccc(C#Cc2ccc(NC(=O)[C@@H]3CCCN3C(=O)C(c3ccccc3)N3CCC(O)CC3)cc2)cc1)[C@@H]1CCCN1C(=O)C(c1ccccc1)N1CCC(O)CC1 (stereo in doubt; 5g.1)				Ratio EC50 (Hepatitis C virus [5]): >90; EC50 [3]: 6980 nM; EC50 (Hepatitis C virus [1]): 0.82 nM; EC50 (Hepatitis C virus [6]): 0.042 nM; EC50 (Hepatitis C virus [7]): 5.4 nM; EC50 (Hepatitis C virus [8]): 0.017 nM; EC50 (Hepatitis C virus [9]): 0.083 nM; EC50 (Hepatitis C virus [10]): 12 nM; EC50 (Hepatitis C virus [2]): < 0.13 nM; pKa [4]: 6.8; EC50 (Hepatitis C virus [11]): 0.037 nM
CC(=O)N(C)C(C(=O)N1CCC[C@H]1C(=O)Nc1ccc(C#Cc2ccc(NC(=O)[C@@H]3CCCN3C(=O)C(c3ccccc3)N(C)C(C)=O)cc2)cc1)c1ccccc1 (single isomer, unassigned; diastereomer 2)			> 10000 nM	EC50 (Hepatitis C virus [1]): > 5000 nM; EC50 (Hepatitis C virus [2]): 632 nM
C[C@@H](C(=O)N1CCC[C@H]1C(=O)Nc1ccc(/C=C/c2ccc(NC(=O)[C@@H]3CCCN3C(=O)[C@H](C)c3ccccc3)cc2)cc1)c1ccccc1	772 nM		2500 nM	
CN(C)C(C)(C(=O)N1CCC[C@H]1C(=O)Nc1ccc(C#Cc2ccc(NC(=O)[C@@H]3CCCN3C(=O)C(C)(c3ccccc3)N(C)C)cc2)cc1)c1ccccc1 (single isomer, unassigned; diastereomer 2)		< 4.6 nM	769 nM	EC50 (Hepatitis C virus [1]): 1080 nM
O=C(Nc1ccc(C#Cc2ccc(NC(=O)[C@@H]3CCCN3C(=O)C(c3ccccc3)N3CC[C@H](O)C3)cc2)cc1)[C@@H]1CCCN1C(=O)C(c1ccccc1)N1CC[C@H](O)C1 (some centres not stated)	3 nM	0.5 nM	> 10000 nM	
CCCOC(=O)N[C@@H](C(=O)N1CCC[C@H]1C(=O)Nc1ccc(C#Cc2ccc(NC(=O)[C@@H]3CCCN3C(=O)[C@H](NC(=O)OCCC)c3ccccc3)cc2)cc1)c1ccccc1	88 nM	0.16 nM	> 10000 nM	
CN(C)[C@H](C(=O)N1CCC[C@H]1C(=O)Nc1ccc(C#Cc2ccc(NC(=O)[C@@H]3CCCN3C(=O)[C@H](c3ccccc3)N(C)C)cc2)cc1)c1ccccc1	628 nM	< 4.6 nM	1200 nM	
CN(C)[C@@H](C(=O)N1CCC[C@H]1C(=O)Nc1ccc(C#Cc2ccc(NC(=O)[C@@H]3CCCN3C(=O)[C@@H](c3ccccc3)N(C)C)cc2)cc1)c1ccccc1	< 4.6 nM	< 4.6 nM	1900 nM	
O=C(Nc1ccc(C#Cc2ccc(NC(=O)[C@@H]3CCCN3C(=O)C(c3ccccc3)N3CC[C@@H](O)C3)cc2)cc1)[C@@H]1CCCN1C(=O)C(c1ccccc1)N1CC[C@@H](O)C1 (some centres not stated)	1.4 nM	0.094 nM	3280 nM	
N[C@H](C(=O)N1CCC[C@H]1C(=O)Nc1ccc(C#Cc2ccc(NC(=O)[C@@H]3CCCN3C(=O)[C@@H](N)c3ccccc3)cc2)cc1)c1ccccc1	> 9400 nM	< 4.6 nM	> 10000 nM	

Compound	EC50 (Hepatitis C virus [1]; Hepatitis C virus, subtype 1a)	EC50 (Hepatitis C virus [2]; Hepatitis C virus, genotype 1b)	EC50 [3, 12]	other results
O=C(Nc1ccc(C#Cc2ccc(NC(=O)[C@@H]3CCCN3C(=O)C(c3ccccc3)N3CCC(O)CC3)cc2)cc1)[C@@H]1CCCN1C(=O)C(c1ccccc1)N1CCC(O)CC1 (single isomer, unassigned; diastereomer 2)				EC50 [3]: 2970 nM; EC50 (Hepatitis C virus [1]): 600 nM; EC50 (Hepatitis C virus [2]): 4.6 nM
O=C(Nc1ccc(C#Cc2ccc(NC(=O)[C@@H]3CCCN3C(=O)[C@@H](c3ccccc3)N3CCOCC3)cc2)cc1)[C@@H]1CCCN1C(=O)[C@@H](c1ccccc1)N1CCOCC1	125 nM	< 4.6 nM	> 10000 nM	pKa [4]: 4.6
CC(=O)N(C)C(C(=O)N1CCC[C@H]1C(=O)Nc1ccc(C#Cc2ccc(NC(=O)[C@@H]3CCCN3C(=O)C(c3ccccc3)N(C)C(C)=O)cc2)cc1)c1ccccc1 (single isomer, unassigned; diastereomer 1)				EC50 (Hepatitis C virus [1]): 2450 nM; EC50 (Hepatitis C virus [2]): 57 nM
CC(C)C(=O)N[C@@H](C(=O)N1CCC[C@H]1C(=O)Nc1ccc(C#Cc2ccc(NC(=O)[C@@H]3CCCN3C(=O)[C@H](NC(=O)C(C)C)c3ccccc3)cc2)cc1)c1ccccc1	70 nM	0.002 nM	> 10000 nM	
CC(C)(C)OC(=O)N[C@H](C(=O)N1CCC[C@H]1C(=O)Nc1ccc(C#Cc2ccc(NC(=O)[C@@H]3CCCN3C(=O)[C@@H](NC(=O)OC(C)(C)C)c3ccccc3)cc2)cc1)c1ccccc1	> 10000 nM	< 4.6 nM	> 10000 nM	
CN(C)C(C)(C(=O)N1CCC[C@H]1C(=O)Nc1ccc(C#Cc2ccc(NC(=O)[C@@H]3CCCN3C(=O)C(C)(c3ccccc3)N(C)C)cc2)cc1)c1ccccc1 (stereo in doubt; 5l.1)				EC50 [3]: 697 nM; EC50 (Hepatitis C virus [1]): 100 nM
O=C(Nc1ccc(/C=C/c2ccc(NC(=O)[C@@H]3CCCN3C(=O)Cc3ccccc3)cc2)cc1)[C@@H]1CCCN1C(=O)Cc1ccccc1	> 10000 nM	0.086 nM	> 10000 nM	EC50 (Hepatitis C virus [6]): 0.16 nM; EC50 (Hepatitis C virus [7]): > 3000 nM; EC50 (Hepatitis C virus [8]): < 0.23 nM; EC50 (Hepatitis C virus [9]): 260 nM; EC50 (Hepatitis C virus [11]): 0.3 nM
COc1cccc2c(C(=O)N3CCC[C@H]3C(=O)Nc3ccc(/C=C/c4ccc(NC(=O)[C@@H]5CCCN5C(=O)c5nc(Cl)cc6c(OC)cccc56)cc4)cc3)nc(Cl)cc12	19 nM	7.1 nM	> 10000 nM	EC50 (Hepatitis C virus [6]): > 10000 nM; EC50 (Hepatitis C virus [7]): 74.9 nM; EC50 (Hepatitis C virus [8]): 3 nM; EC50 (Hepatitis C virus [9]): 14 nM; EC50 (Hepatitis C virus [11]): 3.2 nM
C[C@H](C(=O)N1CCC[C@H]1C(=O)Nc1ccc(/C=C/c2ccc(NC(=O)[C@@H]3CCCN3C(=O)[C@@H](C)c3ccccc3)cc2)cc1)c1ccccc1	> 10000 nM		> 10000 nM	
O=C(Nc1ccc(C#Cc2ccc(NC(=O)[C@@H]3CCCN3C(=O)[C@@H](c3ccccc3)N3CCCC3)cc2)cc1)[C@@H]1CCCN1C(=O)[C@@H](c1ccccc1)N1CCCC1	19 nM	< 4.6 nM	1380 nM	pKa [4]: 8.1
COC(=O)N[C@@H](C(=O)N1CCC[C@H]1C(=O)Nc1ccc(C#Cc2ccc(NC(=O)[C@@H]3CCCN3C(=O)[C@H](NC(=O)OC)c3ccccc3)cc2)cc1)c1ccccc1	26 nM	0.013 nM	> 10000 nM	EC50 (Hepatitis C virus [10]): 382 nM
CCOC(=O)N[C@@H](C(=O)N1CCC[C@H]1C(=O)Nc1ccc(C#Cc2ccc(NC(=O)[C@@H]3CCCN3C(=O)[C@H](NC(=O)OCC)c3ccccc3)cc2)cc1)c1ccccc1	114 nM	0.018 nM	> 10000 nM	
CC(C)(C)OC(=O)N[C@@H](C(=O)N1CCC[C@H]1C(=O)Nc1ccc(C#Cc2ccc(NC(=O)[C@@H]3CCCN3C(=O)[C@H](NC(=O)OC(C)(C)C)c3ccccc3)cc2)cc1)c1ccccc1	245 nM	0.002 nM	> 10000 nM	
O=C(Nc1ccc(/C=C/c2ccc(NC(=O)[C@@H]3CCCN3C(=O)[C@@H](O)C3CCCCC3)cc2)cc1)[C@@H]1CCCN1C(=O)[C@@H](O)C1CCCCC1	970 nM	63 nM	6740 nM	
N[C@@H](C(=O)N1CCC[C@H]1C(=O)Nc1ccc(C#Cc2ccc(NC(=O)[C@@H]3CCCN3C(=O)[C@H](N)c3ccccc3)cc2)cc1)c1ccccc1	910 nM	< 4.6 nM	3760 nM	
O=C(Nc1ccc(/C=C/c2ccc(NC(=O)[C@@H]3CCCN3C(=O)c3nccc4ccccc34)cc2)cc1)[C@@H]1CCCN1C(=O)c1nccc2ccccc12	390 nM	22 nM	> 10000 nM	
CC(C)OC(=O)N[C@@H](C(=O)N1CCC[C@H]1C(=O)Nc1ccc(C#Cc2ccc(NC(=O)[C@@H]3CCCN3C(=O)[C@H](NC(=O)OC(C)C)c3ccccc3)cc2)cc1)c1ccccc1	137 nM	0.28 nM	> 10000 nM	
CN1CCN(C(C(=O)N2CCC[C@H]2C(=O)Nc2ccc(C#Cc3ccc(NC(=O)[C@@H]4CCCN4C(=O)C(c4ccccc4)N4CCN(C)CC4)cc3)cc2)c2ccccc2)CC1 (single isomer, unassigned; diastereomer 2)				EC50 [3]: 1360 nM; EC50 (Hepatitis C virus [1]): 2700 nM; EC50 (Hepatitis C virus [2]): 4.4 nM
